From ChEMBL document CHEMBL1139946, “1-Aryl-4,6-dihydropyrazolo[4,3-d][1]benzazepin-5(1H)-ones: a new class of antiproliferative agents with selectivity for human leukemia and breast cancer cell lines” (Eur J Med Chem, 2007)

What was measured:
[1] = organism: Homo sapiens; assay: Inhibition of CDK4/cyclinD1 at 10 uM
[2] = biological target: Angiopoietin-1 receptor (Homo sapiens) (UniProt Q02763); assay: Inhibition of TIE2 at 10 uM
[3] = biological target: Proto-oncogene tyrosine-protein kinase Src (Homo sapiens) (UniProt P12931); assay: Inhibition of SRC at 10 uM
Proto-oncogene tyrosine-protein kinase Src (Homo sapiens), sequence (P12931 2-536 limits assumed): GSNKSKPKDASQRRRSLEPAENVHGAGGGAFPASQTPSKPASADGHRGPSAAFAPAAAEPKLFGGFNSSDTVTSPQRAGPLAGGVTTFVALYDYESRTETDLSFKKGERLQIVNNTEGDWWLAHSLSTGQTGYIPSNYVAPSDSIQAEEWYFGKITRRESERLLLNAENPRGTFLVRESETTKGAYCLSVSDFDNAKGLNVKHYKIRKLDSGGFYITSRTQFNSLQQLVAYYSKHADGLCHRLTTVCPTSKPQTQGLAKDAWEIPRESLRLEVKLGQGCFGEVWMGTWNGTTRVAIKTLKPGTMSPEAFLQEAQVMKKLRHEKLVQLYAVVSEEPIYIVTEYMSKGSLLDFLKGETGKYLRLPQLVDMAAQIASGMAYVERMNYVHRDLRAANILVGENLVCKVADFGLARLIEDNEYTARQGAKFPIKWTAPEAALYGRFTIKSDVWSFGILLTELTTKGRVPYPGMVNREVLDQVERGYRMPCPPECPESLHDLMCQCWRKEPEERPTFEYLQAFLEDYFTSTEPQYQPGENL

[4] = biological target: T1, Vascular endothelial growth factor receptor 3 (Homo sapiens, UniProt P35916); assay: Inhibition of VEGFR3 at 10 uM
T1 sequence (P35916 whole entry): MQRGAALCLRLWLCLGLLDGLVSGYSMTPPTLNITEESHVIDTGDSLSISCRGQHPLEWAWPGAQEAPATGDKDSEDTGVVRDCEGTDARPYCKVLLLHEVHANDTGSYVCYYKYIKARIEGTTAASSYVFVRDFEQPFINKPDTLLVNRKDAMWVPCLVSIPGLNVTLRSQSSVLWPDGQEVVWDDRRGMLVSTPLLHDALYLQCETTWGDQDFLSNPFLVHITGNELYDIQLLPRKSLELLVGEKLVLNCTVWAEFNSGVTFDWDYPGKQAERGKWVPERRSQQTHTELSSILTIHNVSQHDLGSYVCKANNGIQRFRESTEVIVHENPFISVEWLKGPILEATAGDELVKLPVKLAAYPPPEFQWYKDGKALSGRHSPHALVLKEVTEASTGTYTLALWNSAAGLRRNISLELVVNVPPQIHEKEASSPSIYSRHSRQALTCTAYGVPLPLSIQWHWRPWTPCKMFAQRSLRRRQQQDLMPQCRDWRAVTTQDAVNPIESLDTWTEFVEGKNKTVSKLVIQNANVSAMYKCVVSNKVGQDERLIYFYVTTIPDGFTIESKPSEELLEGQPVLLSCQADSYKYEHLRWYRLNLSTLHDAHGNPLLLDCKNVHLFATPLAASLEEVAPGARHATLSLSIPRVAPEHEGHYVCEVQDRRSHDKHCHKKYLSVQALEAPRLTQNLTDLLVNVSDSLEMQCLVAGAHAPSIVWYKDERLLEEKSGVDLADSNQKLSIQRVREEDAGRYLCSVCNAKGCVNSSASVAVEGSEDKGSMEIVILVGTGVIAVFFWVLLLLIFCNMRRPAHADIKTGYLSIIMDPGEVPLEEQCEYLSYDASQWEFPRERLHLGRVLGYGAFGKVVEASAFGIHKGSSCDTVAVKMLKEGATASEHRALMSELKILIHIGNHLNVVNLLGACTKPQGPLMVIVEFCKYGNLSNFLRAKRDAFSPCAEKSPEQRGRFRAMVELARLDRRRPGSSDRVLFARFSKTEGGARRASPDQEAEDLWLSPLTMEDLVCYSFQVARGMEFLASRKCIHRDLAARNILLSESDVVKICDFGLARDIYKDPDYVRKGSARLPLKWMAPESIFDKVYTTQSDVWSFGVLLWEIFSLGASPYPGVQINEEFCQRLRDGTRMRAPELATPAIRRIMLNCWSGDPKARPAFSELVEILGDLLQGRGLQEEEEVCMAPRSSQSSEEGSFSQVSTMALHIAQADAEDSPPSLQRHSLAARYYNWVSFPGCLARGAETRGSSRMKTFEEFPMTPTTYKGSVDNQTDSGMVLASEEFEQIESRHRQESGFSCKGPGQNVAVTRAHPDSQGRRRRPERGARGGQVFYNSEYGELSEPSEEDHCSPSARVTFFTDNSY

[5] = biological target: Receptor-type tyrosine-protein kinase FLT3 (Homo sapiens) (UniProt P36888); assay: Inhibition of FLT3 at 10 uM
[6] = test system: SF-268; assay: Antiproliferative activity against human SF268 cells at 100 uM after 48 hrs relative to control; assay type: functional; settings: SF-268, 48 h
Summary of the method: (§1)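 NCI three-cell-line prescreen (MCF7 breast, NCI-H460 non-small cell lung, SF-268 CNS). Cells inoculated and preincubated in microtiter plates, then exposed to test agent at 10^-4 M for 48 h. Alamar blue end-point read-out. Growth of treated cells expressed as percent of untreated control cells.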

[7] = biological target: Insulin-like growth factor 1 receptor (Homo sapiens) (UniProt P08069); assay: Inhibition of IGF1R at 10 uM
[8] = biological target: T2, Aurora kinase A (Homo sapiens) (UniProt O14965); assay: Inhibition of aurora A at 10 uM
T2 sequence (whole entry): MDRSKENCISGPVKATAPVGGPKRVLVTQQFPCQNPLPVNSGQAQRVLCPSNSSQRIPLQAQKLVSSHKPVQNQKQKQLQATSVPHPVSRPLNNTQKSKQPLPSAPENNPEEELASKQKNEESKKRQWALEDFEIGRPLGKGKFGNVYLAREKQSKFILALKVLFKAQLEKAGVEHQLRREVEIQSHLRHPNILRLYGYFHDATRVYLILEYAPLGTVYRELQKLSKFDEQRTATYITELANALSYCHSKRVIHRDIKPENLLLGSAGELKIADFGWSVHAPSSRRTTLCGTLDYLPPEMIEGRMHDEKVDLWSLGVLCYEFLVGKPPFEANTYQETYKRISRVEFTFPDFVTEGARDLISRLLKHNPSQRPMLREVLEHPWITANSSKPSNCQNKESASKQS

[9] = biological target: 3-phosphoinositide-dependent protein kinase 1 (Homo sapiens) (UniProt O15530); assay: Inhibition of PDK1 at 10 uM
[10] = biological target: Platelet-derived growth factor receptor beta (Homo sapiens) (UniProt P09619); assay: Inhibition of PDGFRbeta at 10 uM
[11] = biological target: Hepatocyte growth factor receptor (Homo sapiens) (UniProt P08581); assay: Inhibition of MET at 10 uM
Hepatocyte growth factor receptor (Homo sapiens), sequence (P08581 whole entry): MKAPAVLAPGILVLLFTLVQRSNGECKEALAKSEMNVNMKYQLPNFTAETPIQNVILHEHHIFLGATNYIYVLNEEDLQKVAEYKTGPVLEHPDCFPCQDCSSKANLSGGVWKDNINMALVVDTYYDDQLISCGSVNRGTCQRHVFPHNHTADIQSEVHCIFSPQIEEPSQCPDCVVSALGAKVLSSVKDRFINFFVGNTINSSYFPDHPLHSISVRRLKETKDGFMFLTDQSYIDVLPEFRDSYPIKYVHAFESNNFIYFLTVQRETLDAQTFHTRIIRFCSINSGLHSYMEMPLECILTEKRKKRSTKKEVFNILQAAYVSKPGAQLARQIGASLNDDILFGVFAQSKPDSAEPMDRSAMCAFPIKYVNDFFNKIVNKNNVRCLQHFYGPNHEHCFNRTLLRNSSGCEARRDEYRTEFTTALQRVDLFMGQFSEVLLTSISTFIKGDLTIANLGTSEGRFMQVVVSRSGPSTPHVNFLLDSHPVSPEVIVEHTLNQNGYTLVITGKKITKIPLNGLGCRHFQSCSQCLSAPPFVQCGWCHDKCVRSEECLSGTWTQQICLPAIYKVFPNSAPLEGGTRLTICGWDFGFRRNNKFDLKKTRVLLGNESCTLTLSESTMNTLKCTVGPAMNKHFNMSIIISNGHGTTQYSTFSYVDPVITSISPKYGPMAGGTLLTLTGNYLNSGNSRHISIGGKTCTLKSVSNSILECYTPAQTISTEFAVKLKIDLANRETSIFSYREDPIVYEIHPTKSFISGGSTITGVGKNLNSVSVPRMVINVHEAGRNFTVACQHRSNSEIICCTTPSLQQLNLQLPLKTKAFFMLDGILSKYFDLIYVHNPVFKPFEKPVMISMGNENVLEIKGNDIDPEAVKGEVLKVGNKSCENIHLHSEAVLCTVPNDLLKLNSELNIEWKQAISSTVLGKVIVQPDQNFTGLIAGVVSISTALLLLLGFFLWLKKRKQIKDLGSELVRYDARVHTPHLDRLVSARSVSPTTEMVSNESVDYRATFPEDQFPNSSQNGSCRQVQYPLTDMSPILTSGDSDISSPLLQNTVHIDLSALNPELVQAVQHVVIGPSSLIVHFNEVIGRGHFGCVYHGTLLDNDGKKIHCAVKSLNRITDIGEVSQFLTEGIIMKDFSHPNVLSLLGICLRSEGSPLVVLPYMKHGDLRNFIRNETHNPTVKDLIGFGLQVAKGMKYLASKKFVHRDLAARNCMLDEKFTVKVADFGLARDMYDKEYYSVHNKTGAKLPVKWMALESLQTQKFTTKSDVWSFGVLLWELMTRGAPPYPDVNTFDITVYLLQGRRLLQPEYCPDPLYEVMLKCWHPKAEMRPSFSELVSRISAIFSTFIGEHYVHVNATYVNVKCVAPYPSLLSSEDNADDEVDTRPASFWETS

[12] = biological target: RAC-alpha serine/threonine-protein kinase (Homo sapiens) (UniProt P31749); assay: Inhibition of AKT1 at 10 uM
RAC-alpha serine/threonine-protein kinase (Homo sapiens), sequence (P31749 whole entry): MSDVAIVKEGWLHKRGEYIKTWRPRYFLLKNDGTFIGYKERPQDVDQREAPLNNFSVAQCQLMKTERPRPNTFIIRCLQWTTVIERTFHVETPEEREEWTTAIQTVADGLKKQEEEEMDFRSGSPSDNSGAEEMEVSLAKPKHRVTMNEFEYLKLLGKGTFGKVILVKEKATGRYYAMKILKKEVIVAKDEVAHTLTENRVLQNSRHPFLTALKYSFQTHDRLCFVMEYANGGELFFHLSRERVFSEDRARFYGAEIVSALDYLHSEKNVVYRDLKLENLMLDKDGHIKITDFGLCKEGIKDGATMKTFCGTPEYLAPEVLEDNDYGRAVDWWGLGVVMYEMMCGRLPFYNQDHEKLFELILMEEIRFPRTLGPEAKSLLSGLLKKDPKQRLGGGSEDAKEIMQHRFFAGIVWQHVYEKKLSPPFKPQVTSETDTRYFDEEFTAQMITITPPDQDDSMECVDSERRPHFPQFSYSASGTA

[13] = biological target: Vascular endothelial growth factor receptor 2 (Homo sapiens) (UniProt P35968); assay: Inhibition of VEGFR2 at 10 uM
[14] = test system: MCF7; assay: Antiproliferative activity against human MCF7 cells at 100 uM after 48 hrs relative to control; assay type: functional; settings: MCF7, 48 h; summary of the method: as §1
[15] = biological target: Serine/threonine-protein kinase PAK 4 (Homo sapiens) (UniProt O96013); assay: Inhibition of PAK4 at 10 uM
[16] = biological target: Receptor-type tyrosine-protein kinase FLT3 (Homo sapiens, UniProt P36888); assay: Inhibition of FLT3
[17] = test system: K562; assay: Antitumor activity against human K562 cells after 48 hrs by sulforhodamine B protein assay; assay type: functional; settings: K562, 48 h
Summary of the method: (§2)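 Part of the NCI 60-cell-line screen. Compounds tested at five concentrations (10^-8 to 10^-4 M) with continuous exposure for 48 h. Cell growth read by sulforhodamine B protein assay, with percent growth from optical density of treated versus untreated control cultures. GI50 is the concentration giving 50% net growth inhibition.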

[18] = test system: MDA-MB-435; assay: Antitumor activity against human MDA-MB435 cells after 48 hrs by sulforhodamine B protein assay; assay type: functional; settings: MDA-MB-435, 48 h; summary of the method: as §2
[19] = biological target: T1, Vascular endothelial growth factor receptor 3; assay: Inhibition of VEGFR3
[20] = biological target: Cyclin-dependent kinase 4 (Homo sapiens, UniProt P11802); assay: Inhibition of CDK4
[21] = biological target: Epidermal growth factor receptor (Homo sapiens) (UniProt P00533); assay: Inhibition of EGFR at 10 uM

Angiopoietin-1 receptor (Homo sapiens), sequence (Q02763 whole entry): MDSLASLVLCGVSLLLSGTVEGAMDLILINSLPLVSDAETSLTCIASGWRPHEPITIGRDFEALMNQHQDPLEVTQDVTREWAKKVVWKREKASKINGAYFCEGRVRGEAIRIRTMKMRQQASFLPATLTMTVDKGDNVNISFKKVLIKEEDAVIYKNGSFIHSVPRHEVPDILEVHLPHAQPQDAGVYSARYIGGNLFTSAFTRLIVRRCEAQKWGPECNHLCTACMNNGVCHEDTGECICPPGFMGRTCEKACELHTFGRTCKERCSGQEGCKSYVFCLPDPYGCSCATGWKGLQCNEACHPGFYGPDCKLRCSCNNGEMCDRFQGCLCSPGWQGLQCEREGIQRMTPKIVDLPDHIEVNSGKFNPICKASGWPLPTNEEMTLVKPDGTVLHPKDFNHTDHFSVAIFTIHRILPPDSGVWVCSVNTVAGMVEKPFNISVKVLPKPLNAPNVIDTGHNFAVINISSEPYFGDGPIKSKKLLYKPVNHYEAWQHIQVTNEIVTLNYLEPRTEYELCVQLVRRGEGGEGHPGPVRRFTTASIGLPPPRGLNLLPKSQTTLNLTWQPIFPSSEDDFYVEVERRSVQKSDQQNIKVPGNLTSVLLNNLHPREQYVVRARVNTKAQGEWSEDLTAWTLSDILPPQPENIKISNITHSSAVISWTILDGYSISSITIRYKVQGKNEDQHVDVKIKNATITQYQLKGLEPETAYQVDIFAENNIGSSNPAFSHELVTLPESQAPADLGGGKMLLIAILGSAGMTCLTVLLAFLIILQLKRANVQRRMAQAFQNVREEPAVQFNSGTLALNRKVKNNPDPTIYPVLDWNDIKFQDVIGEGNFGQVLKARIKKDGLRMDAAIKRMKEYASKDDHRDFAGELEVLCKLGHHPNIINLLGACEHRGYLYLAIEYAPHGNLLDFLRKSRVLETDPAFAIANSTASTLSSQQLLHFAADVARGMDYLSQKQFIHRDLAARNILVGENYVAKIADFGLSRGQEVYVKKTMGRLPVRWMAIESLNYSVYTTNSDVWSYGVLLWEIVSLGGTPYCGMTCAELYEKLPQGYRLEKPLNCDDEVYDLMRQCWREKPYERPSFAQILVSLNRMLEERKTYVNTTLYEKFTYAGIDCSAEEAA

Row | SMILES | inhibition [1] [%] | inhibition [2] [%] | inhibition [3] [%] | inhibition [4] [%] | inhibition [5] [%] | growth, % of control at 100 µM [6] [%] | inhibition [7] [%] | inhibition [8] [%] | inhibition [9] [%] | inhibition [10] [%] | inhibition [11] [%] | inhibition [12] [%] | inhibition [13] [%] | growth, % of control at 100 µM [14] [%] | inhibition [15] [%] | GI50 [17] [µM] | GI50 [18] [nM] | also measured
1 | O=C1Cc2cnn(-c3ccc([N+](=O)[O-])cc3)c2-c2ccccc2N1 | < 40 | < 40 | < 40 | < 40 | < 40 | 62 | < 40 | < 40 | < 40 | < 40 | < 40 | < 40 | < 40 | 55 | < 40 |  |  | 
2 | O=C1Cc2cnn(-c3ccc(Cl)cc3)c2-c2ccccc2N1 | < 40 | < 40 | < 40 | < 40 |  | 80 | < 40 | < 40 | < 40 | < 40 | < 40 | < 40 | < 40 | 54 | < 40 |  |  | IC50 [16]: > 10 µM
3 | O=C1Cc2cnn(-c3ccc(Br)cc3)c2-c2ccccc2N1 | < 40 | < 40 | < 40 | < 40 | < 40 | 98 | < 40 | < 40 | < 40 | < 40 | < 40 | < 40 | < 40 | 51 | < 40 | 4.07 | 1910 | 
4 | O=C1Cc2cnn(-c3ccccc3Br)c2-c2ccccc2N1 | < 40 | < 40 | < 40 | < 40 | < 40 | 87 | < 40 | < 40 | < 40 | < 40 | < 40 | < 40 | < 40 | 69 | < 40 |  |  | 
5 | O=C1Cc2cnn(-c3ccccc3Cl)c2-c2ccccc2N1 | < 40 | < 40 | < 40 | < 40 | < 40 | 71 | < 40 | < 40 | < 40 | < 40 | < 40 | < 40 | < 40 | 66 | < 40 |  |  | 
6 | O=C1Cc2cnn(-c3ccc(F)cc3F)c2-c2ccccc2N1 | < 40 | < 40 | < 40 | < 40 | < 40 | 98 | < 40 | < 40 | < 40 | < 40 | < 40 | < 40 | < 40 | 61 | < 40 |  |  | 
7 | COc1ccc(-n2ncc3c2-c2ccccc2NC(=O)C3)cc1 | < 40 | < 40 | < 40 | < 40 | < 40 | 88 | < 40 | < 40 | < 40 | < 40 | < 40 | < 40 | < 40 | 60 | < 40 | 0.35 | 25 | 
8 | Cc1ccc(-n2ncc3c2-c2ccccc2NC(=O)C3)cc1 | < 40 | < 40 | < 40 | < 40 | < 40 | 95 | < 40 | < 40 | < 40 | < 40 | < 40 | < 40 | < 40 | 57 | < 40 | 1.78 | 2090 | 
9 | CC(C)(C)c1ccc(-n2ncc3c2-c2ccccc2NC(=O)C3)cc1 | < 40 | < 40 | < 40 |  | < 40 |  | < 40 | < 40 | < 40 | < 40 | < 40 | < 40 | < 40 | 130 | < 40 | 31.6 | 18600 | IC50 [19]: > 10 µM
10 | O=C1Cc2cnn(-c3cc(Cl)cc(Cl)c3)c2-c2ccccc2N1 | < 40 | < 40 | < 40 | < 40 | < 40 | 62 | < 40 | < 40 | < 40 | < 40 | < 40 | < 40 | < 40 | 40 | < 40 | < 0.01 | < 10 | 
11 | O=C1Cc2cnn(-c3ccccc3F)c2-c2ccccc2N1 | < 40 | < 40 | < 40 | < 40 | < 40 | 98 | < 40 | < 40 | < 40 | < 40 | < 40 | < 40 | < 40 | 66 | < 40 |  |  | 
12 | O=C1Cc2cnn(-c3ccc(C(F)(F)F)cc3)c2-c2ccccc2N1 | < 40 | < 40 | < 40 | < 40 | < 40 |  | < 40 | < 40 | < 40 | < 40 | < 40 | < 40 | < 40 | 52 | < 40 | 12.6 | 11200 | 
13 | O=C1Cc2cnn(-c3cccc(Cl)c3)c2-c2ccccc2N1 | > 40 | < 40 | < 40 | < 40 | < 40 | 101 | < 40 | < 40 | < 40 | < 40 | < 40 | < 40 | < 40 | 64 | < 40 |  |  | IC50 [20]: > 10 µM
14 | Cc1ccccc1-n1ncc2c1-c1ccccc1NC(=O)C2 | < 40 | < 40 | < 40 | < 40 | < 40 | 98 | < 40 | < 40 | < 40 | < 40 | < 40 | < 40 | < 40 | 64 | < 40 |  |  | 
15 | O=C1Cc2cnn(-c3ccccc3)c2-c2ccccc2N1 | < 40 | < 40 | < 40 | < 40 | < 40 | 90 | < 40 | < 40 | < 40 | < 40 | < 40 | < 40 | < 40 | 55 | < 40 |  |  | inhibition [21]: < 40%
